Calls of active or inactive are those of the source. The calls are words filed in the database; no cut-off is given here.
Assays:
[1] = target: T1, 5-hydroxytryptamine receptor 2A (Homo sapiens, UniProt P28223); experiment: Antagonist activity at human 5-HT2A receptor expressed in F1pIn CHO cells assessed as inhibition of serotonin-induced myo-inositol 1 phosphate accumulation after 1 hr by HTRF assay; format: functional, cell-based
Method in brief: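 Functional affinity (KB) from interaction studies against varying serotonin concentrations in an IP1 accumulation assay in 5-HT2A-FlpIn CHO cells. Mean of three to four experiments, each run in duplicate.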

D(2) dopamine receptor [2] = target: T2, D(2) dopamine receptor (Homo sapiens, UniProt P14416); experiment: Antagonist activity at human dopamine D2L receptor expressed in F1pIn CHO cells assessed as inhibition of ERK1/2 phosphorylation incubated for 5 mins by AlphaScreen assay; format: cell-based
T2 sequence (P14416 whole entry): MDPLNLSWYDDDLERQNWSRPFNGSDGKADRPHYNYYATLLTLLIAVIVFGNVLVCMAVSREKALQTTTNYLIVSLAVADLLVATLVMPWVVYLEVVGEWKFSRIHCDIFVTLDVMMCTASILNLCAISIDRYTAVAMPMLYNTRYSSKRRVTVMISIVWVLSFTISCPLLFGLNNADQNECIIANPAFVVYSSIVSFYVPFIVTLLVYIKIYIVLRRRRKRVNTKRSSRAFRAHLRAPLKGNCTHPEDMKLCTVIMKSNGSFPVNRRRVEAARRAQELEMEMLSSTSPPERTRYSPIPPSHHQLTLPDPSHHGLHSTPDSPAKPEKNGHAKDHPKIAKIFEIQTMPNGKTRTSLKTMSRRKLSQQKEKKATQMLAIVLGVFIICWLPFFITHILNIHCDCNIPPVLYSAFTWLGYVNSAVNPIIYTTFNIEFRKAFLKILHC
Method in brief: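 Functional affinity (KB) from interaction studies against varying dopamine concentrations, read out as pERK1/2 levels in D2L-FlpIn CHO cells. Data fitted by Gaddum–Schild analysis. Mean of three to four experiments, each run in duplicate.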

D(2) dopamine receptor [3] = target: T2, D(2) dopamine receptor; experiment: Displacement of [3H]-raclopride from human dopamine D2L receptor expressed in F1pIn CHO cells after 60 mins by scintillation counting analysis; format: cell-based
Method in brief: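 Binding in whole D2L-FlpIn CHO cells with [3H]raclopride as radioligand. Mean of three to four experiments, each run in duplicate.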

[4] = target: T1, 5-hydroxytryptamine receptor 2A; experiment: Displacement of [3H]ketanserin from human 5-HT2A receptor expressed in F1pIn CHO cell membranes after 1 hr by scintillation counting method
Method in brief: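 Binding in 5-HT2A-FlpIn CHO cell membranes with [3H]ketanserin as radioligand. Mean of three to four experiments, each run in duplicate.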

D(2) dopamine receptor [5] = target: T2, D(2) dopamine receptor; experiment: Antagonist activity at human dopamine D2L receptor expressed in F1pIn CHO cells assessed as inhibition of ERK1/2 phosphorylation by time-course assay; format: cell-based
D(2) dopamine receptor [6] = target: T2, D(2) dopamine receptor; experiment: Agonist activity at human dopamine D2L receptor expressed in F1pIn CHO cells assessed as […] forskolin-mediated cAMP accumulation incubated for 30 mins by AlphaScreen assay; format: functional, cell-based
Method in brief: (§1)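 D2L-FlpIn CHO cells. Agonist concentration–response curves were measured for cAMP signalling and for ERK1/2 phosphorylation. Mean of four to six experiments, each run in duplicate.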

[7] = target: Muscarinic acetylcholine receptor M1 (Homo sapiens) (UniProt P11229); experiment: Agonist activity at human mAChR1 receptor expressed in F1pIn CHO cells assessed as induction of intracellular calcium mobilization
Sequence of Muscarinic acetylcholine receptor M1 (Homo sapiens) (P11229 whole entry, looked up): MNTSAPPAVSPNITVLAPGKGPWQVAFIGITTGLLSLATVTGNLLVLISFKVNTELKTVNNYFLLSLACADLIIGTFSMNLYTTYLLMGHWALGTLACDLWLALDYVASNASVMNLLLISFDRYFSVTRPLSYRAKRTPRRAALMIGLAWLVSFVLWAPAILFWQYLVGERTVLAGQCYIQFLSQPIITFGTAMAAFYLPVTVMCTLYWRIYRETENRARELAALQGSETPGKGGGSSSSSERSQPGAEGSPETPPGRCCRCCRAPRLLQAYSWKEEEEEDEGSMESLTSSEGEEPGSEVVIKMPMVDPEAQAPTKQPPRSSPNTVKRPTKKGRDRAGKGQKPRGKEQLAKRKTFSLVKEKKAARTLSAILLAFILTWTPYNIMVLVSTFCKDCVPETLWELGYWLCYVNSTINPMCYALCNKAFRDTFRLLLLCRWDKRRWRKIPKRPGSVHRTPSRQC

D(2) dopamine receptor [8] = target: T2, D(2) dopamine receptor; experiment: Agonist activity at human dopamine D2L receptor expressed in F1pIn CHO cells assessed as induction of ERK1/2 phosphorylation incubated for 5 mins by AlphaScreen assay relative to FBS; format: cell-based
Method in brief: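 D2L-FlpIn CHO cells, pERK1/2 assay. Emax is given as a percentage of the maximal response to FBS. Mean of four to six experiments, each run in duplicate.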

D(2) dopamine receptor [9] = target: T2, D(2) dopamine receptor; experiment: Agonist activity at human dopamine D2L receptor expressed in F1pIn CHO cells assessed as […] forskolin-mediated cAMP accumulation incubated for 30 mins by AlphaScreen assay relative to ropinirole; format: functional, cell-based
Method in brief: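 D2L-FlpIn CHO cells, cAMP signalling. Emax is given as a percentage of the maximal response to ropinirole. Mean of four to six experiments, each run in duplicate.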

D(2) dopamine receptor [10] = target: T2, D(2) dopamine receptor; experiment: Agonist activity at human dopamine D2L receptor expressed in F1pIn CHO cells assessed as induction of ERK1/2 phosphorylation incubated for 5 mins by AlphaScreen assay; format: cell-based; method in brief: as §1
D(2) dopamine receptor [11] = target: T2, D(2) dopamine receptor; experiment: Agonist activity at human dopamine D2L receptor expressed in F1pIn CHO cells assessed as induction of ERK1/2 phosphorylation by time-course assay; format: cell-based
[12] = target: Muscarinic acetylcholine receptor M1 (Homo sapiens) (UniProt P11229); experiment: Agonist activity at human mAChR1 receptor expressed in F1pIn CHO cells assessed as induction of intracellular calcium mobilization relative to acetylcholine

T1 sequence (P28223 whole entry): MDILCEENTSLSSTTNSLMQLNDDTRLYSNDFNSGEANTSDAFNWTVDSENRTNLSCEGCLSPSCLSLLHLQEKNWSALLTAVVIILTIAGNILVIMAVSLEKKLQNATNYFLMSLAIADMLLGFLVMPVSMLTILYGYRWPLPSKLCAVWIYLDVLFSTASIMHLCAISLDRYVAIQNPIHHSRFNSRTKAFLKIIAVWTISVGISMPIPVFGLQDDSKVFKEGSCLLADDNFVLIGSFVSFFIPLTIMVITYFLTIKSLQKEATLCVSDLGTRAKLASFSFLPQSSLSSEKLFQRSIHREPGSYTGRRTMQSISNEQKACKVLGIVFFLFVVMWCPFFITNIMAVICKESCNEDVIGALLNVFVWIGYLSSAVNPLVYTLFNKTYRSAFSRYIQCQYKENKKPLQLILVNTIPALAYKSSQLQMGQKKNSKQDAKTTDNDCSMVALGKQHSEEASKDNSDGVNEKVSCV

Row | SMILES | Kb [1] [nM] | pKb [1] | Kb (D(2) dopamine receptor [2]) [nM] | pKb (D(2) dopamine receptor [2]) | Ki (D(2) dopamine receptor [3]) [nM] | Ki [4] [nM] | inhibition (D(2) dopamine receptor [5]) | EC50 (D(2) dopamine receptor [6]) [nM] | pEC50 [7] | Emax (D(2) dopamine receptor [8]) [%] | Emax (D(2) dopamine receptor [9]) [%] | EC50 (D(2) dopamine receptor [10]) [nM] | Activity (D(2) dopamine receptor [11]) | Emax [12]
1 | O=C1COc2ccccc2N1CCCN1CCN(c2nsc3ccccc23)CC1 | 235 | 6.63 | 7 | 8.16 | 17.7 | 5.8 | Active |  |  |  |  |  |  | 
2 | O=C1COc2ccccc2N1CCCN1CCN(c2cccc(Cl)c2Cl)CC1 | 1860 | 5.73 | 99 | 7 | 273 | 75.8 | Active |  | inactive |  |  |  |  | inactive
3 | COc1ccccc1N1CCN(CCCN2C(=O)COc3ccccc32)CC1 | 578 | 6.24 | 7.8 | 8.11 | 42.7 | 275 | Active |  | inactive |  |  |  |  | inactive
4 | O=C(Cc1ccccc1)NC1CCN(CCCN2C(=O)COc3ccccc32)CC1 | 1570 | 5.8 | 2090 | 5.68 | 834 | 1040 |  |  |  |  |  |  |  | 101%

The next compounds have a lower Ki (D(2) dopamine receptor [3]) than those just listed; values first:

Row | Kb [1] [nM] | pKb [1] | Kb (D(2) dopamine receptor [2]) [nM] | pKb (D(2) dopamine receptor [2]) | Ki (D(2) dopamine receptor [3]) [nM] | Ki [4] [nM] | inhibition (D(2) dopamine receptor [5]) | EC50 (D(2) dopamine receptor [6]) [nM] | pEC50 [7] | Emax (D(2) dopamine receptor [8]) [%] | Emax (D(2) dopamine receptor [9]) [%] | EC50 (D(2) dopamine receptor [10]) [nM] | Activity (D(2) dopamine receptor [11]) | Emax [12] | SMILES
5 | 21.2 | 7.67 | 1.2 | 8.91 | 3.2 | 2.7 | Active |  | inactive |  |  |  |  | inactive | O=C1COc2ccccc2N1CCCN1CCC(c2noc3cc(F)ccc23)CC1
6 | 1140 | 5.94 |  |  | 1.7 | 568 |  | 0.096 | inactive | 26 | 97 | 0.64 | Active | inactive | O=C1COc2ccccc2N1CCCN1CCN(c2cccc3[nH]c(=O)oc23)CC1

From ChEMBL document CHEMBL4000143, “Proof of concept study for designed multiple ligands targeting the dopamine D2, serotonin 5-HT2A, and muscarinic M1 acetylcholine receptors” (J Med Chem, 2015)
